Columns and labels:
Conditions in all cases: stereoisomer not certain
UniProt Q7TR71 = biological target: T1, UniProt Q7TR71
T1 sequence (whole entry): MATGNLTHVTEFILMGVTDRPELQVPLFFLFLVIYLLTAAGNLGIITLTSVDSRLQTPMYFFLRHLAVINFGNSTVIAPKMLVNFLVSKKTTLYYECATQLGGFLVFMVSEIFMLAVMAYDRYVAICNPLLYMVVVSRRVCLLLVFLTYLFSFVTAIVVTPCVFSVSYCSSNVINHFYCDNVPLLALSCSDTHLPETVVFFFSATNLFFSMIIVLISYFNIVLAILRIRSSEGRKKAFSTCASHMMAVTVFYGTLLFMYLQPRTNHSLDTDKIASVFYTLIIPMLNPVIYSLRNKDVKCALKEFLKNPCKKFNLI
Procedure, shortened: (§1)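 Whether a receptor–molecule pair is responsive (active) rests on the original authors' judgment that its measured signal was statistically different from baseline. Pairs without that judgment are non-responsive (inactive). Sources used varied assay methods, commonly transient luciferase assays in mammalian cell lines.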

UniProt Q7TR79 = biological target: T2, UniProt Q7TR79
T2 sequence (whole entry): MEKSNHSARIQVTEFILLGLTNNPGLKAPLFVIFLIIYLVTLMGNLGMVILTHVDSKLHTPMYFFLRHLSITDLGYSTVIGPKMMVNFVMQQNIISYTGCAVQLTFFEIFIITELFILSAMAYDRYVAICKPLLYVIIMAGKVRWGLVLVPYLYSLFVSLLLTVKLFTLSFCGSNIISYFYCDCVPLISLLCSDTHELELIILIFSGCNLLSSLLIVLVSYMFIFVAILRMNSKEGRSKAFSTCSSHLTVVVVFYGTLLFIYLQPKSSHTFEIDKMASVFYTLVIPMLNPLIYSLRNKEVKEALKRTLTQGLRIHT
Procedure, shortened: as §1

UniProt Q7TRA3 = biological target: T3, UniProt Q7TRA3
T3 sequence (whole entry): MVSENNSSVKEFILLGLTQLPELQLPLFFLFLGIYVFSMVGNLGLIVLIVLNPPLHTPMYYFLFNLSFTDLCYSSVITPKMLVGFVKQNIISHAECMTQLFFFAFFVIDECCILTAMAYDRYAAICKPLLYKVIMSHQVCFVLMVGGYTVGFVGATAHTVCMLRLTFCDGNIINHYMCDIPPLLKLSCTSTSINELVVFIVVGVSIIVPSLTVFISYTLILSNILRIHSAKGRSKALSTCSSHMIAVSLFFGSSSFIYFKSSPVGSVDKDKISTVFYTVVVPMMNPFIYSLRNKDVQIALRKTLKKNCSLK
Procedure, shortened: as §1

UniProt Q7TRE4 = biological target: T4, UniProt Q7TRE4
T4 sequence (whole entry): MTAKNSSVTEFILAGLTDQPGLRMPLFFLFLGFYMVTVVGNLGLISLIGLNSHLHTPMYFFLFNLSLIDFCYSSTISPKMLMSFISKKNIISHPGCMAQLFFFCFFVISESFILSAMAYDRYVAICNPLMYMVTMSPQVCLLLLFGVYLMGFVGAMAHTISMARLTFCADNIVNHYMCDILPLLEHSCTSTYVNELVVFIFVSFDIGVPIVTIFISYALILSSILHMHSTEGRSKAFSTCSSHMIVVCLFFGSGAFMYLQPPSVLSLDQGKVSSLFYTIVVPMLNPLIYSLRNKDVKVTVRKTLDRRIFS
Procedure, shortened: as §1

UniProt Q7TRM0 = biological target: T5, UniProt Q7TRM0
T5 sequence (whole entry): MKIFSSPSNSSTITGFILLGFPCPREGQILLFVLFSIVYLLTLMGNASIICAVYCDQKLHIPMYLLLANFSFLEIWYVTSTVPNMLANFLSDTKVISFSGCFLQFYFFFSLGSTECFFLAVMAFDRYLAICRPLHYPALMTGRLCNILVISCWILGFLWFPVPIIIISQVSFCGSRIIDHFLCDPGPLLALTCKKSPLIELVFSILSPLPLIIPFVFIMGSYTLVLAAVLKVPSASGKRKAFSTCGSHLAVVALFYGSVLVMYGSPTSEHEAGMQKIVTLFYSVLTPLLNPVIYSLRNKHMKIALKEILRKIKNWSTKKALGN
Procedure, shortened: as §1

UniProt Q7TRN9 = biological target: T6, UniProt Q7TRN9
T6 sequence (whole entry): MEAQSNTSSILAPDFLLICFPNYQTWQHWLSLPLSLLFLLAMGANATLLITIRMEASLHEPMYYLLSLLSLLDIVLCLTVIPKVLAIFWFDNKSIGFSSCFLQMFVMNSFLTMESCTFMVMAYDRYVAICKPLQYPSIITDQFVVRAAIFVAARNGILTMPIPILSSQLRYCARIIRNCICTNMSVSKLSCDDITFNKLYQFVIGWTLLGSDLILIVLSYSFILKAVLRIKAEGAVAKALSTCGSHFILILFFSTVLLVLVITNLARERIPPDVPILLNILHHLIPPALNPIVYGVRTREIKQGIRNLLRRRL
Procedure, shortened: as §1

UniProt Q7TRR8 = biological target: T7, UniProt Q7TRR8
T7 sequence (whole entry): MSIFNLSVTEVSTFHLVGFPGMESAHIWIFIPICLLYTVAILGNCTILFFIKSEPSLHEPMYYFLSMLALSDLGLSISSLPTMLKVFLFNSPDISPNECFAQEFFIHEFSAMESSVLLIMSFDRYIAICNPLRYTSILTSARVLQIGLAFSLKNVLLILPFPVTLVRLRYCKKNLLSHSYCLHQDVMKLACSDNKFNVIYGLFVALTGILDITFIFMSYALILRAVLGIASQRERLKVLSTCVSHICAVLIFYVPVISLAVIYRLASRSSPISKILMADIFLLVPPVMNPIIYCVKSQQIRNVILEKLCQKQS
Procedure, shortened: as §1

UniProt Q7TRW1 = biological target: T8, UniProt Q7TRW1
T8 sequence (whole entry): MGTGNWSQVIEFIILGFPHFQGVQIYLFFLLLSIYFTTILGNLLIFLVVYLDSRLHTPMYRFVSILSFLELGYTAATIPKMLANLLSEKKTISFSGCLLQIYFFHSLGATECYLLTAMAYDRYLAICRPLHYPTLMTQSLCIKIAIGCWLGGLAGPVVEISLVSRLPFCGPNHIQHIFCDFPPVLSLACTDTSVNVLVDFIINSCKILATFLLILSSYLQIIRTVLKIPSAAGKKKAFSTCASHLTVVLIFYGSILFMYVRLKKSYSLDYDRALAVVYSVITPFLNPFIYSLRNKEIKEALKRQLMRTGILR
Procedure, shortened: as §1

UniProt Q7TRX0 = biological target: T9, UniProt Q7TRX0
T9 sequence (whole entry): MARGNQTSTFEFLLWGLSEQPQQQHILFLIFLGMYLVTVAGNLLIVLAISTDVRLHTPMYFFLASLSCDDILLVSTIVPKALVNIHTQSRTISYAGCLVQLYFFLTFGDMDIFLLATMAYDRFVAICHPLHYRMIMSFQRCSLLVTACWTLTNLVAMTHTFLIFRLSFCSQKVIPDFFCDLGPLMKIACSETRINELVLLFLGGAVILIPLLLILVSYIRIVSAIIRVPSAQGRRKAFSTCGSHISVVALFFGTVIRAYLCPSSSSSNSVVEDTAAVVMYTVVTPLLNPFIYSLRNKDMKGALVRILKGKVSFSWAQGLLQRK
Procedure, shortened: as §1

UniProt Q8VEU7 = biological target: T10, UniProt Q8VEU7
T10 sequence (whole entry): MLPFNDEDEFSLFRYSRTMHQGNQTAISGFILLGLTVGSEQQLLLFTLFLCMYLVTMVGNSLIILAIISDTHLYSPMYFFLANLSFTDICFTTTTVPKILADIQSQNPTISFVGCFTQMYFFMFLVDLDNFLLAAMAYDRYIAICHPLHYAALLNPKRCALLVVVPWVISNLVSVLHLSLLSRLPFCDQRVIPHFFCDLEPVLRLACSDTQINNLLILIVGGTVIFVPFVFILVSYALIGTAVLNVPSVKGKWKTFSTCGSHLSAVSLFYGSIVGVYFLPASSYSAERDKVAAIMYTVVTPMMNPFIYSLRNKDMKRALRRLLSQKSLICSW
Procedure, shortened: as §1

UniProt Q8VF05 = biological target: T11, UniProt Q8VF05
T11 sequence (whole entry): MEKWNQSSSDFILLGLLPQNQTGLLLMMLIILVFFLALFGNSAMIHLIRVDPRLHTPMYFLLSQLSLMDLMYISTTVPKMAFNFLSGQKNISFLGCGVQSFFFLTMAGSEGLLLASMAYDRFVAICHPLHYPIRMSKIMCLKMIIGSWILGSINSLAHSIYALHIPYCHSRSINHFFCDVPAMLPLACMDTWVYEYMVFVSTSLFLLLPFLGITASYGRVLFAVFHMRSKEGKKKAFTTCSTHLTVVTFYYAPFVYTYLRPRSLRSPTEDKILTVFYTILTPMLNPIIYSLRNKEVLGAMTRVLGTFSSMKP
Procedure, shortened: as §1

UniProt Q7TRX1 = biological target: UniProt Q7TRX1
Procedure, shortened: as §1

Measured: odorant receptor agonist call;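 further: active if original authors judged signal statistically different from baseline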

Chain of UniProt Q7TRX1 (Q7TRX1 as listed by the source): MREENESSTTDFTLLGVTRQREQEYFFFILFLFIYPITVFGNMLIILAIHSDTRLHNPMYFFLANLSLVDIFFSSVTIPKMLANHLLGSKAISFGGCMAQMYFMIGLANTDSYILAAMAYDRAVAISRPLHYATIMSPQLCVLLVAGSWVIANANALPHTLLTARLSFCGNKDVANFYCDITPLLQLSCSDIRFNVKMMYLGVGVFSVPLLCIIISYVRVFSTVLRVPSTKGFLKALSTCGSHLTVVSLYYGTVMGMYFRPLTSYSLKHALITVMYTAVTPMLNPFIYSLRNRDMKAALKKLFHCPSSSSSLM

CCCCCCCCO
active: UniProt Q7TRN9
not listed: UniProt Q7TRX1
inactive: all other assays above

CCC(=O)C(=O)CC
active: UniProt Q8VF05
not listed: UniProt Q7TRM0 | UniProt Q7TRN9 | UniProt Q7TRR8 | UniProt Q7TRX1
inactive: all other assays above

COc1cc(C(=O)O)ccc1O
not listed: UniProt Q7TRM0 | UniProt Q7TRN9 | UniProt Q7TRR8 | UniProt Q7TRX1
inactive: all other assays above

CCCCCCO
not listed: UniProt Q7TRM0 | UniProt Q7TRX1
inactive: all other assays above

CCCCCCCC(C)=O
not listed: UniProt Q7TRM0 | UniProt Q7TRN9 | UniProt Q7TRR8 | UniProt Q7TRX1
inactive: all other assays above

CC(C)=CCCC(C)CCO (configuration not stated)
active: UniProt Q7TRX1
not listed: UniProt Q7TRM0 | UniProt Q7TRN9 | UniProt Q7TRR8
inactive: all other assays above

O=C(c1ccccc1)c1ccccc1
active: UniProt Q7TRA3
not listed: UniProt Q7TRM0 | UniProt Q7TRN9 | UniProt Q7TRR8 | UniProt Q7TRX1
inactive: all other assays above

Reference: the M2OR odorant receptor database
